Measurements from article PMC3747510 (Scientific Reports, 2013).

Tests used:
Human cytosolic LeuRS = Human cytosolic LeuRS (Homo sapiens, UniProt Q9P2J5); assay: Aminoacylation inhibition; assay type: biochemical
How it was run: (§1)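 Human cytosolic or mitochondrial LeuRS, expressed in E. coli. Aminoacylation run at 30°C. At least six test-compound concentrations were tested, with enzyme amount set to form 10 pmol Leu-tRNALeu in 5 min. IC50 was taken from a fitted dose-response curve, as the mean of at least two independent experiments.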

[1] = target: T1, Human mitochondrial LeuRS (Homo sapiens, UniProt Q15031); assay: Aminoacylation inhibition; assay type: biochemical
T1 sequence (Q15031 1-903): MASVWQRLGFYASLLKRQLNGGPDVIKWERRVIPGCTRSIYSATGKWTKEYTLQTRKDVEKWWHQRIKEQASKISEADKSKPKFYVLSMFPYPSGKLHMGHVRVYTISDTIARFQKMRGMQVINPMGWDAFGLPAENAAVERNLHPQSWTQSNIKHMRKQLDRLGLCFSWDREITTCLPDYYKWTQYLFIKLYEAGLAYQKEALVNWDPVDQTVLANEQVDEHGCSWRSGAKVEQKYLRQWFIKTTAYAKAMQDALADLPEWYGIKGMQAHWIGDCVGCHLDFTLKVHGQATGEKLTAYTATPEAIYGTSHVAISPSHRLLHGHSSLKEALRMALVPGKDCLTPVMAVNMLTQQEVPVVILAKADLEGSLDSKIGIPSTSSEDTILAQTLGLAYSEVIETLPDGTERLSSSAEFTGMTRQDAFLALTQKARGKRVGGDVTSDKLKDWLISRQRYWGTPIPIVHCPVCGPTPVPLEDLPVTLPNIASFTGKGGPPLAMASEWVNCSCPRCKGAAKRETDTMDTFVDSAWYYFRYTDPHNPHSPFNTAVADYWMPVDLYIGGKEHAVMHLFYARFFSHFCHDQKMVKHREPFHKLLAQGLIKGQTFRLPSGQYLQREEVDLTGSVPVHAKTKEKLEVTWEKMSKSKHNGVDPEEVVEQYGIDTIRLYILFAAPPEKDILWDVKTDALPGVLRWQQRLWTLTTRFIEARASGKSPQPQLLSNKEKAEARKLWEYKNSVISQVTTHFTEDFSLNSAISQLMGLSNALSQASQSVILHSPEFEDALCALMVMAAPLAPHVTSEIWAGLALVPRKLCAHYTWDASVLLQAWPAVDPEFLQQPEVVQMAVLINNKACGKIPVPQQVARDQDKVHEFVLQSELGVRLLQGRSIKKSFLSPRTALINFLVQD
How it was run: as §1

A549 = assay: Cell proliferation assay; assay type: cell-based; details: Homo sapiens, A549, read-out: IC50, Human cell lines, A549
How it was run: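 Cells in DMEM/10% FBS, 37°C, 5% CO2. Seeded from 1 × 10^5 cells/mL and allowed to adhere overnight. Test compound added at 2.5–100 μg/mL (0.5% DMSO final), five wells per concentration. Incubated 0, 24, 48 or 72 h, then 4 h with MTS/PMS (20:1), and A492 read. DMSO and medium-only controls. IC50 by nonlinear regression against log concentration.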

SpLeuRS Y332D = target: T2, SpLeuRS Y332D (Streptococcus pneumoniae serotype 4, UniProt Q97SS0, Y332D); assay: Aminoacylation by SpLeuRS Y332D mutant; assay type: biochemical; details: 50 μM ZCL039
T2 sequence (Q97SS0 1-833 Y332D): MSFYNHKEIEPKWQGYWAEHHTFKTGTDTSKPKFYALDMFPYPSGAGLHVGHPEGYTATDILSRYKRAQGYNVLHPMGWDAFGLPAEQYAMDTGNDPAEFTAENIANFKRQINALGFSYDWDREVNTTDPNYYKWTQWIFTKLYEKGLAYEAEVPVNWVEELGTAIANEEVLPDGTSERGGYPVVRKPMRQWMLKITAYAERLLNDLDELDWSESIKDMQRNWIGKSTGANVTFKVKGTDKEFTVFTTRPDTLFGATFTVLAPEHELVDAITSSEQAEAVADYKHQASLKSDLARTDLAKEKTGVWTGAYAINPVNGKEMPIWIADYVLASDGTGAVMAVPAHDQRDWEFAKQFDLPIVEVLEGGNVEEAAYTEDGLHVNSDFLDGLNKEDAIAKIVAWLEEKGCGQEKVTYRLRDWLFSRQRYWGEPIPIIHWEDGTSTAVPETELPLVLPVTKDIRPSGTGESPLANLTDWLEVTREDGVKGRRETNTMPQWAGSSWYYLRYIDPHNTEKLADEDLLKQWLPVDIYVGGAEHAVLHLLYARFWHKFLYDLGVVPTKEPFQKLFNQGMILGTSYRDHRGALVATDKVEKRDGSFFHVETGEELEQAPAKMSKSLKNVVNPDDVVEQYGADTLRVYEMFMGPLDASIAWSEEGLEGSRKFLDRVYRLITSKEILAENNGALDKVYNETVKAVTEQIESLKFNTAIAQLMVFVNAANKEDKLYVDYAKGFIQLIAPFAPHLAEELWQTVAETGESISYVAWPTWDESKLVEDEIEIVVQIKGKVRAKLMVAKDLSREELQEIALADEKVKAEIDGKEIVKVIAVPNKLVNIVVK
How it was run: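 Aminoacylation at 37°C, started with 4 mM ATP. Point mutants were made by site-directed mutagenesis. The MmLinker chimera has CP1 Lys226–Thr411 replaced by a nonapeptide. Means of three independent experiments.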

Chain of Human cytosolic LeuRS (Q9P2J5 whole entry): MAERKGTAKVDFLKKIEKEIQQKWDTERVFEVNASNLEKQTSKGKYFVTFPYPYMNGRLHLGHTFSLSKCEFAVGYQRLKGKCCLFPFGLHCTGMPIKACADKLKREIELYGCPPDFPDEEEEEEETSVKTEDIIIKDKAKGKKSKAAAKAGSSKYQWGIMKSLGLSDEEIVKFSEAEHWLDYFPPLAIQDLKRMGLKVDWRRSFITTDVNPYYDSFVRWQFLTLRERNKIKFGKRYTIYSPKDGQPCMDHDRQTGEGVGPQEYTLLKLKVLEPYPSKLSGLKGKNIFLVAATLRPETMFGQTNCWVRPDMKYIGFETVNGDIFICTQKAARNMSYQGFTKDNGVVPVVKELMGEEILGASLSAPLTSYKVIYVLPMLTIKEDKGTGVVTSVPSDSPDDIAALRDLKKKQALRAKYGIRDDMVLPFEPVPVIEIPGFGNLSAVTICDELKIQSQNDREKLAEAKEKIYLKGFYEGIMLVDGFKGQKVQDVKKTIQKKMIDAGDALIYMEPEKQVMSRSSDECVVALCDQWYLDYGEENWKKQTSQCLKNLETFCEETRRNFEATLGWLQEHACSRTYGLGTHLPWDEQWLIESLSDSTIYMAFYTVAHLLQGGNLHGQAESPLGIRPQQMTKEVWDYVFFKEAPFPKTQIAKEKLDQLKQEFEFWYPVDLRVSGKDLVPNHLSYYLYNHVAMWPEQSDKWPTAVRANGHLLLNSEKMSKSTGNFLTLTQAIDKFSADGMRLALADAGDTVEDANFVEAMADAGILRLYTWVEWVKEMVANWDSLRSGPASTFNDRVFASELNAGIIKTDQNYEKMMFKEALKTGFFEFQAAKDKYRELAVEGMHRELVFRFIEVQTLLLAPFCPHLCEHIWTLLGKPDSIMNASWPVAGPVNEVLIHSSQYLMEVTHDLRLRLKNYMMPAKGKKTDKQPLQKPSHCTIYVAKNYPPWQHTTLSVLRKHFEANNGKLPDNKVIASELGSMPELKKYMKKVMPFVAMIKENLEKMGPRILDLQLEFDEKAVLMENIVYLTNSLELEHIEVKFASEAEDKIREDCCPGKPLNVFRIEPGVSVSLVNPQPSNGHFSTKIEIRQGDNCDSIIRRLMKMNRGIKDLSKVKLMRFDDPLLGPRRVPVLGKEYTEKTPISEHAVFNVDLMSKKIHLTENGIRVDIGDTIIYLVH

OB1OCc2ccc(C(O)c3ccccc3)cc21 (stereo not drawn) [ZCL039, [6-(1-phenyl-1-hydroxylmethyl)]-1,3-dihydro-1-hydroxy-2,1-benzoxaborole]
IC50 (Human cytosolic LeuRS): > 250 µM
Fold more sensitivity of SpLeuRS than human cytosolic LeuRS (Human cytosolic LeuRS; aminoacylation): over 150 fold
Fold less sensitive than SpLeuRS (Human cytosolic LeuRS; human cytosolic and mitochondrial LeuRSs vs SpLeuRS): approximately 150 fold
IC50 [1]: > 250 µM
IC50 (A549): > 200 µM
Effect on synthetic activity of Y332D mutant (SpLeuRS Y332D): did not affect
